Experimental data: ChEMBL document CHEMBL1949533, “Novel molecular combination deriving from natural aminoacids and polyphenols: Design, synthesis and free-radical scavenging activities” (Eur J Med Chem, 2012)

Tests used:
[1] = system: Radical scavenging activity; assay: Antioxidant activity assessed as DPPH free radical scavenging activity by UV-Vis spectrophotometry; type: functional
Outline: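 DPPH methanolic solution (1.5 mL) mixed with 0.750 mL compound solution at 1, 0.5, 0.25, 0.125 and 0.0625 mg/mL; absorbance decrease read at 517 nm and % remaining DPPH radical calculated. IC50 (concentration halving initial DPPH) derived by regression across concentrations, expressed as nmol/mL.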

[2] = Antioxidant activity assessed as trolox equivalents ratio of AAPH radical scavenging activity after 30 mins by ORAC-fluorescein assay; type: functional
Outline: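 Compounds dissolved in PBS immediately before use, pH 7.4; fluorescein quenching initiated by AAPH, fluorescence (excitation 485 nm) read at 37 °C every 5 min up to 30 min. Net area under fluorescein decay curve (blank minus sample) converted to Trolox equivalents via 10–50 µM Trolox calibration; three replicates.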

CSCC[C@H](NC(=O)Cc1ccc(O)c(O)c1)C(=O)NCCc1ccc(O)c(O)c1
IC50 [1]: 68 µM | Ratio [2]: 1.24

COC(=O)[C@H](CS)NC(=O)/C=C/c1ccc(O)c(OC)c1
IC50 [1]: 84 µM | Ratio [2]: 1.4

COC(=O)[C@H](CS)NC(=O)/C=C/c1ccccc1O
IC50 [1]: 150 µM

COC(=O)[C@H](CS)NC(=O)/C=C/c1ccc(O)cc1
IC50 [1]: 148 µM

COC(=O)[C@H](Cc1ccc(O)cc1)NC(=O)Cc1ccc(O)c(O)c1
IC50 [1]: 44 µM | Ratio [2]: 4.8

O=C(O)/C=C/c1ccc(O)c(O)c1 [CAFFEIC ACID]
IC50 [1]: 41 µM | Ratio [2]: 2.7

COC(=O)[C@@H](N)Cc1ccc(O)cc1.Cl
IC50 [1]: > 1280 µM | Ratio [2]: 3.9

COC(=O)[C@H](Cc1ccc(O)cc1)NC(=O)/C=C/c1ccc(O)c(O)c1
IC50 [1]: 30 µM | Ratio [2]: 3.4

COC(=O)[C@H](CS)NC(=O)/C=C/c1cc(OC)c(O)c(OC)c1
IC50 [1]: 76 µM | Ratio [2]: 1.3

Cc1c(C)c2c(c(C)c1O)CCC(C)(C(=O)O)O2 (racemic) [TROLOX]
IC50 [1]: 55 µM

O=C(Cc1ccc(O)c(O)c1)N[C@@H](CS)C(=O)NCCc1ccc(O)c(O)c1
IC50 [1]: 20 µM | Ratio [2]: 1.77

COC(=O)[C@H](CS)NC(=O)/C=C/c1cccc(O)c1
IC50 [1]: 185 µM

COC(=O)[C@H](CCSC)NC(=O)/C=C/c1ccc(O)c(O)c1
IC50 [1]: 25 µM | Ratio [2]: 2.3

COC(=O)[C@H](CS)NC(=O)Cc1ccc(O)c(OC)c1
IC50 [1]: 82 µM | Ratio [2]: 2.4

CSCC[C@H](NC(=O)/C=C/c1ccc(O)c(O)c1)C(=O)NCCc1ccc(O)c(O)c1
IC50 [1]: 23 µM | Ratio [2]: 3.38

O=C(/C=C/c1ccc(O)c(O)c1)N[C@@H](Cc1ccc(O)cc1)C(=O)NCCc1ccc(O)c(O)c1
IC50 [1]: 32 µM | Ratio [2]: 2.79

COC(=O)[C@H](CCSC)NC(=O)Cc1ccc(O)c(O)c1
IC50 [1]: 48 µM | Ratio [2]: 3.6

COC(=O)[C@@H](N)CCSC.Cl [METHIONINE METHYL ESTER HYDROCHLORIDE]
IC50 [1]: > 1250 µM | Ratio [2]: 0.8

O=C(Cc1ccc(O)c(O)c1)N[C@@H](Cc1ccc(O)cc1)C(=O)NCCc1ccc(O)c(O)c1
IC50 [1]: 32 µM | Ratio [2]: 3.82

O=C(/C=C/c1ccc(O)c(O)c1)N[C@@H](CS)C(=O)NCCc1ccc(O)c(O)c1
IC50 [1]: 26 µM | Ratio [2]: 0.855

COC(=O)[C@@H](N)CS.Cl
IC50 [1]: 123 µM | Ratio [2]: 0.3

COC(=O)[C@H](CS)NC(=O)Cc1ccc(O)c(O)c1
IC50 [1]: 29 µM | Ratio [2]: 3

COC(=O)[C@H](CS)NC(=O)c1cc(OC)c(O)c(OC)c1
IC50 [1]: 143 µM

COC(=O)[C@H](CS)NC(=O)/C=C/c1ccc(O)c(O)c1
IC50 [1]: 22 µM | Ratio [2]: 1.4

O=C(O)Cc1ccc(O)c(O)c1 [3,4-DIHYDROXYPHENYLACETIC ACID]
IC50 [1]: 26 µM | Ratio [2]: 4.2
